Only a sample is shown.
Apaf-1 act = activators of human Apaf-1 apoptosome; Apaf-1 apoptosome caspase-3 activation, DEVD-Rh110 fluorescence; stronger effect = lower value; activity change, negative = activation, % at 20 µM; 330,000 tested, 0.31% active;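 active means activity change at or below -40% at 20 µM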
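System: Reconstituted apoptosome of Apaf-1, cytochrome c, caspase-9, procaspase-3 | Reagent: dATP, cytochrome c, and (Z-DEVD)2-Rh110 caspase-3 substrate | Times: 30 min compound preincubation and 50 min reaction, both room temperature | Detection: Caspase-3-released Rh110 fluorescence, 540 nm emission, 480 nm excitation | Measure: Caspase-3 activity via Apaf-1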
Rh110 interf act = interferes with Rh110 fluorescence, flagging false Apaf-1 activators; shares compounds with Apaf-1 act; AID 504616; 980 tested, under 10 active; fluorescence interference (activity change), % at 20 µM, hits read low; Rh110 fluorescence interference, quenched caspase reaction, Ex480/Em540;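 active means mean activity change at or below -40% when tested at 20 µM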
Apaf-1 act conf = confirmation of human Apaf-1 activators | 980 tested, 5% active | shares compounds with Apaf-1 act | reconstituted apoptosome caspase-3 activity, DEVD-Rh110 fluorescence; stronger effect = lower value | AID 504617 | activity change, negative = activation, % at 20 µM;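 active means mean activity change at or below -40%, meaning activation of 40% or more, at 20 µM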
Apaf1 act interf = Apaf-1 activator counter-screen fluorescence artifact | shares compounds with Apaf-1 act | fluorescence interference counterscreen, Apaf-1 activator assay | EC50, µM | 55 tested, under 10 active; call rule not given here
Each line names hits and unclear results; the compound was inactive in the other large screens (follow-up assays come after a bar, where shown).

CC(=O)N(/N=C1\Sc2ccccc2C1=O)c1ccc(C)cc1C	none
Nc1ccn([C@H]2C[C@H](O)[C@@H](CO)O2)c(=O)n1	none
COc1ccc(S(=O)(=O)N2CCN(c3ccc4nnc(-c5ccccc5)n4n3)CC2)cc1	none
CCCn1nnc(NC(=O)c2ccc(-c3cccc(Cl)c3)o2)n1	Apaf-1 act -44 | Rh110 interf act inactive | Apaf-1 act conf inactive
COc1cc([N+](=O)[O-])ccc1NC(=O)COC(=O)c1ccc(NC(N)=O)cc1	Apaf-1 act -44 | Rh110 interf act inactive | Apaf-1 act conf -43 | Apaf1 act interf inactive
CC1CCN(C2=C(NS(=O)(=O)c3ccc(Br)cc3)C(=O)c3ccccc3C2=O)CC1	none
Cc1cc(C)cc(NC(=O)C2C3C=CC4(O3)C2C(=O)N(CCCN2CCCCC2)C4C(=O)NC2CCCCC2)c1 (stereo not given)	Apaf-1 act -324.6 | Rh110 interf act inactive | Apaf-1 act conf inactive
COC(=O)CCC(=O)OC1(C)C(=O)C2=CN(CC3CC3)C(c3ccc(OC)cc3)=CC2=C(Br)C1=O (stereo not given)	none
COc1ccc(CC(=O)N(C)CC(=O)Nc2ccccc2Cl)cc1S(=O)(=O)N1CCOCC1	none
CCN1C(=O)CC(c2ccccc2)N(C2CCCC2)c2nc(Nc3ccc(C(=O)NC4CCN(C)CC4)cc3OC)ncc21 (stereo not given)	none
c1ccc(C[C@H]2CNCCN2CCCCC2CCCCC2)cc1	none
Cc1ccc(NC2=C(N3CCOCC3)C(=O)c3ccccc3C2=O)cc1	none
CN1C(=O)c2cccc3c(S(=O)(=O)NCc4ccco4)ccc1c23	none
CC(=O)OCC1=C(C(=O)O)N2C(=O)C(NC(=O)C(C)Cn3nc(C)c(Cl)c3C)C2SC1 (stereo not given)	Apaf-1 act -90.2 | Rh110 interf act inactive | Apaf-1 act conf inactive
COc1ccccc1C(CNC(=O)c1ccc(S(=O)(=O)NCc2ccco2)cc1)N(C)C (stereo not given)	Apaf-1 act -53 | Rh110 interf act inactive | Apaf-1 act conf inactive
CCN(Cc1ccncc1)C(=O)c1ccc(Br)o1	Apaf-1 act -613 | Rh110 interf act inactive | Apaf-1 act conf inactive
O=C(c1cccs1)[C@@H]1[C@@H]2C(=O)N(Cc3ccc4c(c3)OCO4)C(=O)[C@@H]2C2c3ccccc3C=CN21 (stereo not given in full)	none
CC(=O)c1ccc(Nc2nc(-c3cccnc3)cs2)cc1	Apaf-1 act -208 | Rh110 interf act inactive | Apaf-1 act conf inactive
CC(C)(C(=O)O)c1ccc([C@H](O)CCCN2CCC(C(O)(c3ccccc3)c3ccccc3)CC2)cc1	Apaf-1 act -114 | Rh110 interf act inactive | Apaf-1 act conf inactive
COc1cccc(C(=O)NN2C(=S)N(c3ccccc3)C(=O)C2CC(N)=O)c1 (stereo not given)	Apaf-1 act -83 | Rh110 interf act inactive | Apaf-1 act conf inactive
CC(=O)[C@@H]1[C@@H]2C(=O)N(Cc3ccccc3)C(=O)[C@@H]2C2c3ccccc3C=CN21 (stereo not given in full)	none
COc1cccc2c1C(=O)c1c(O)c3c(c(O)c1C2=O)C[C@@](O)(C(=O)CO)C[C@@H]3O[C@H]1C[C@H](N)[C@H](O)[C@H](C)O1	none
COCCNC(=O)CN(c1cccc(OC)c1)S(=O)(=O)c1ccc(C)cc1	none
Cc1cccc(C(=O)NC2C(=O)NNC2c2ccc(Cl)cc2)c1 (stereo not given)	none
CCCNC(=O)c1ccc(SC)cc1OC	Apaf-1 act -174 | Rh110 interf act inactive | Apaf-1 act conf inactive
CC(OC(=O)c1cc(O)c2ccccc2c1O)C(=O)Nc1ccc(C(N)=O)cc1 (stereo not given)	none
COC(=O)c1c(C(=O)OC)c2cccc3cc(-c4ccccc4)c4ccc1c4n32	none
Oc1ccccc1CNc1cccc2cccnc12	none
CCCCCCOC(=O)C[N+](C)(C)CCOC1CC2CCC1(C)C2(C)C (stereo not given)	none
CC(C)C[C@@H]1CN=C(N)N1C[C@@H]1CCCN1C[C@H](C)N1C[C@@H](Cc2ccccc2)N(CCCC2CCCC2)C1=N	none
C#CCOCCOCCOCCNc1nc(N2CCN(C(=O)CCCCCCCCCCNC(=O)Cn3cc(CCCCCN)nn3)CC2)nc(N2CCN(C(=O)CCCCCCCCCCNC(=O)[C@@H](CCSC)n3cc(CCO)nn3)CC2)n1	none
O=C1C=C(Nc2ccccc2)c2ccccc2C1=O	none
O=C(NCc1ccccn1)c1cccc(NS(=O)(=O)c2cccc(F)c2)c1	Apaf-1 act -43 | Rh110 interf act inactive | Apaf-1 act conf inactive
CCOc1ccc2[nH]c(=O)c(CN(CC3CCCN3CC)C(=O)NCc3ccccc3)cc2c1 (stereo not given)	Apaf-1 act -137 | Rh110 interf act inactive | Apaf-1 act conf inactive
O=C(N/N=C/c1ccc(-c2ccccc2[N+](=O)[O-])o1)c1cncc(Br)c1	none
CCN(CC)C(=O)[C@H]1CC(CC(=O)NC/C=C(\C)CCC=C(C)C)C(=O)N2CCc3c([nH]c4ccc(OC)cc34)[C@]12C (stereo not given in full)	none
O=C1C(NS(=O)(=O)c2cccs2)=C(N2CCN(Cc3ccccc3)CC2)C(=O)c2ccccc21	none
CC1=NN(c2ccccc2)C(=O)/C1=C/c1cccc(C)c1	none
C#CCOCCOCCOCCNc1nc(N2CCN(C(=O)CCCCCCCCCCNC(=O)[C@@H](CCC(=O)O)n3cc(CCCCCN)nn3)CC2)nc(N2CCN(C(=O)CCCCCCCCCCNC(=O)[C@H](CCCCN)n3cc(C[C@@H](C)CC)nn3)CC2)n1	none
O=C(NC1CC1)c1ccc(CS(=O)c2ccccc2)o1 (stereo not given)	Apaf-1 act -96.6 | Rh110 interf act inactive | Apaf-1 act conf inactive
Cc1cccc(C)c1NC(=O)CSc1nnc(-c2ccco2)c(-c2ccco2)n1	none
CCN1CCN(c2cc(N3CCN(C(=O)c4ccco4)CC3)c3c4c(onc24)-c2ccccc2C3=O)CC1	none
O=C(O)CCCN1C(=O)/C(=C\c2ccc(-c3nc4ccccc4s3)o2)SC1=S	Apaf-1 act -81 | Rh110 interf act inactive | Apaf-1 act conf -120 | Apaf1 act interf inactive
C=C[C@@H]1CN2CCC1C[C@@H]2[C@@H](O)c1ccnc2ccc(OC)cc12 (stereo not given in full)	none
CSc1ncc(CN2CCc3c([nH]c4ccccc34)C2c2cccc(O)c2)cn1 (stereo not given)	Apaf-1 act -158.5 | Rh110 interf act inactive | Apaf-1 act conf inactive
CC(C)[C@@H]1CN=C(N)N1C[C@@H]1CCCN1C[C@H](C)N1C[C@@H](Cc2ccccc2)N(CCc2ccc(Cl)c(Cl)c2)C1=N	none
COCCN1C(=S)N[C@@H](c2cccc(F)c2)C(C(=O)OC)=C1C	none
Cc1cc(Br)ccc1OCCCCN1CCC(C)CC1	Apaf-1 act -57 | Rh110 interf act inactive | Apaf-1 act conf inactive
COc1ccccc1/C=C/C(=O)OCC(=O)NC1CCS(=O)(=O)C1 (stereo not given)	Apaf-1 act -78 | Rh110 interf act inactive | Apaf-1 act conf inactive
N#Cc1c(N)n(CCNC(=O)c2ccc(Cl)cc2)c2nc3ccccc3nc12	none
CCN(CC)C(=O)N1CCN(S(=O)(=O)c2ccccc2)CC1	Apaf-1 act -81 | Rh110 interf act inactive | Apaf-1 act conf inactive
O=C(OCC(=O)N1CCN(S(=O)(=O)c2ccc(Cl)cc2)CC1)c1ccc([N+](=O)[O-])o1	none
COC(=O)C1=C(C)N(Cc2ccccc2)C(=NCc2ccc3c(c2)OCO3)N[C@H]1c1ccccc1	none
Cn1nc(-c2ccccn2)nc2c(=O)n(C)c(=O)nc1-2	none
COc1ccccc1/C=C1/C(=O)N(c2ccccc2)N=C1C	none
Cc1[nH]n(-c2ccccc2)c(=O)c1N=Nc1cccc(S(=O)(=O)N2CCOCC2)c1	none
CCOC12NC(=O)CC(=O)N1C(c1ccccc1)=CS2 (stereo not given)	Apaf-1 act -294.2 | Rh110 interf act inactive | Apaf-1 act conf inactive
COCCn1c(N)c(C(=O)NCc2cccs2)c2nc3ccccc3nc21	none
C#CCOCCOCCOCCNc1nc(N2CCN(C(=O)[C@H](Cc3cc4ccccc4[nH]3)n3cc([C@@H](N)C(C)CC)nn3)CC2)nc(N2CCN(C(=O)[C@H](CCCCN)n3cc([C@@H](N)CC(C)C)nn3)CC2)n1 (stereo not given in full)	none
COc1ccc(/C=C2/Sc3ccc(C(=O)NCCN4CCCCCC4)cc3NC2=O)cc1	none
CCCCCCCCCCC[N+](C)(C)CC/C=C1/c2ccccc2Sc2ccc(Cl)cc21	none

Assay outcomes deposited in PubChem by Sanford-Burnham Center for Chemical Genomics.
